Results: ChEMBL document CHEMBL3576819, “Design, synthesis, biological evaluation and molecular docking studies of phenylpropanoid derivatives as potent anti-hepatitis B virus agents” (Eur J Med Chem, 2015)

Assays:
[1] = Cytotoxicity against human HepG2.2.15 cells assessed as cell death after 9 days by MTT assay; type: cell-based, HepG2 2.2.15
Procedure, shortened: (§1)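 HepG2.2.15 cells (MEM, 10% FBS, 380 µg/ml G418, 37 °C, 5% CO2) seeded at 1×10^5 cells/ml, cultured 24 h, then exposed to various drug concentrations; drug-containing medium renewed every 3 d. OD read at 450 nm after 9 days; percent cell death calculated; CC50 = concentration killing 50% of cells. Means of at least two experiments.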

[2] = Selectivity index, ratio of CC50 for human HepG2.2.15 cells to IC50 for Hepatitis B virus infected in human HepG2.2.15 cells assessed as inhibition of HBsAg secretion; type: functional
Procedure, shortened: (§2)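 Selectivity index computed as CC50/IC50, with CC50 from cell death of HepG2.2.15 cells after 9 days of treatment (OD 450 nm) and IC50 from 50% inhibition of HBeAg or HBsAg secretion in the same cells; medium with drug renewed every 3 d.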

Hepatitis B virus [3] = assay: Antiviral activity against Hepatitis B virus infected in human HepG2.2.15 cells assessed as inhibition of HBsAg secretion by ELISA; type: functional, organism-based; settings: HepG2 2.2.15
Procedure, shortened: (§3)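 HepG2.2.15 cells (MEM, 10% FBS, 380 µg/ml G418) seeded at 1×10^5 cells/ml, held 24 h at 37 °C, then treated with various drug concentrations; medium with drug renewed every 3 d for up to 9 d. Culture medium sampled on days 3, 6 and 9, stored at -20 °C, and assayed for secreted antigen. Lamivudine as positive control; IC50 = 50% inhibition of secretion; means of at least two experiments.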

Hepatitis B virus [4] = assay: Antiviral activity against Hepatitis B virus infected in human HepG2.2.15 cells assessed as inhibition of HBeAg secretion by ELISA; type: functional, organism-based; settings: HepG2 2.2.15; procedure, shortened: as §3
[5] = Selectivity index, ratio of CC50 for human HepG2.2.15 cells to IC50 for Hepatitis B virus infected in human HepG2.2.15 cells assessed as inhibition of HBeAg secretion; type: functional; procedure, shortened: as §2
Hepatitis B virus [6] = assay: Antiviral activity against Hepatitis B virus infected in human HepG2.2.15 cells assessed as inhibition of HBeAg secretion at 300 uM after 3 days by ELISA; type: functional; settings: HepG2 2.2.15, 72 h; procedure, shortened: as §3
Hepatitis B virus [7] = assay: Antiviral activity against Hepatitis B virus infected in human HepG2.2.15 cells assessed as inhibition of HBsAg secretion at 300 uM after 6 days by ELISA; type: functional; settings: HepG2 2.2.15, 144 h; procedure, shortened: as §3
Hepatitis B virus [8] = assay: Antiviral activity against Hepatitis B virus infected in human HepG2.2.15 cells assessed as inhibition of HBeAg secretion at 37.5 uM after 6 days by ELISA; type: functional; settings: HepG2 2.2.15, 144 h; procedure, shortened: as §3
Hepatitis B virus [9] = assay: Antiviral activity against Hepatitis B virus infected in human HepG2.2.15 cells assessed as inhibition of HBsAg secretion at 300 uM after 3 days by ELISA; type: functional; settings: HepG2 2.2.15, 72 h; procedure, shortened: as §3
Hepatitis B virus [10] = assay: Antiviral activity against Hepatitis B virus infected in human HepG2.2.15 cells assessed as inhibition of HBeAg secretion at 75 uM after 3 days by ELISA; type: functional; settings: HepG2 2.2.15, 72 h; procedure, shortened: as §3
Hepatitis B virus [11] = assay: Antiviral activity against Hepatitis B virus infected in human HepG2.2.15 cells assessed as inhibition of HBsAg secretion at 150 uM after 9 days by ELISA; type: functional; settings: HepG2 2.2.15, 216 h; procedure, shortened: as §3
Hepatitis B virus [12] = assay: Antiviral activity against Hepatitis B virus infected in human HepG2.2.15 cells assessed as inhibition of HBeAg secretion at 150 uM after 3 days by ELISA; type: functional; settings: HepG2 2.2.15, 72 h; procedure, shortened: as §3
Hepatitis B virus [13] = assay: Antiviral activity against Hepatitis B virus infected in human HepG2.2.15 cells assessed as cell survival at 300 uM after 9 days (reference value: 100%); type: functional; settings: HepG2 2.2.15, 216 h; procedure, shortened: as §1
Hepatitis B virus [14] = assay: Antiviral activity against Hepatitis B virus infected in human HepG2.2.15 cells assessed as inhibition of HBsAg secretion at 300 uM after 9 days by ELISA; type: functional; settings: HepG2 2.2.15, 216 h; procedure, shortened: as §3
Hepatitis B virus [15] = assay: Antiviral activity against Hepatitis B virus infected in human HepG2.2.15 cells assessed as inhibition of HBeAg secretion at 150 uM after 9 days by ELISA; type: functional; settings: HepG2 2.2.15, 216 h; procedure, shortened: as §3
Hepatitis B virus [16] = assay: Antiviral activity against Hepatitis B virus infected in human HepG2.2.15 cells assessed as cell survival at 37.5 uM after 9 days (reference value: 100%); type: functional; settings: HepG2 2.2.15, 216 h; procedure, shortened: as §1
Hepatitis B virus [17] = assay: Antiviral activity against Hepatitis B virus infected in human HepG2.2.15 cells assessed as inhibition of HBeAg secretion at 75 uM after 9 days by ELISA; type: functional; settings: HepG2 2.2.15, 216 h; procedure, shortened: as §3
Hepatitis B virus [18] = assay: Antiviral activity against Hepatitis B virus infected in human HepG2.2.15 cells assessed as inhibition of HBsAg secretion at 37.5 uM after 9 days by ELISA; type: functional; settings: HepG2 2.2.15, 216 h; procedure, shortened: as §3
Hepatitis B virus [19] = assay: Antiviral activity against Hepatitis B virus infected in human HepG2.2.15 cells assessed as cell survival at 75 uM after 9 days (reference value: 100%); type: functional; settings: HepG2 2.2.15, 216 h; procedure, shortened: as §1
Hepatitis B virus [20] = assay: Antiviral activity against Hepatitis B virus infected in human HepG2.2.15 cells assessed as inhibition of HBeAg secretion at 37.5 uM after 9 days by ELISA; type: functional; settings: HepG2 2.2.15, 216 h; procedure, shortened: as §3
Hepatitis B virus [21] = assay: Antiviral activity against Hepatitis B virus infected in human HepG2.2.15 cells assessed as inhibition of HBsAg secretion at 75 uM after 6 days by ELISA; type: functional; settings: HepG2 2.2.15, 144 h; procedure, shortened: as §3
Hepatitis B virus [22] = assay: Antiviral activity against Hepatitis B virus infected in human HepG2.2.15 cells assessed as inhibition of HBeAg secretion at 37.5 uM after 3 days by ELISA; type: functional; settings: HepG2 2.2.15, 72 h; procedure, shortened: as §3
Hepatitis B virus [23] = assay: Antiviral activity against Hepatitis B virus infected in human HepG2.2.15 cells assessed as inhibition of HBeAg secretion at 75 uM after 6 days by ELISA; type: functional; settings: HepG2 2.2.15, 144 h; procedure, shortened: as §3
Hepatitis B virus [24] = assay: Antiviral activity against Hepatitis B virus infected in human HepG2.2.15 cells assessed as inhibition of HBsAg secretion at 150 uM after 6 days by ELISA; type: functional; settings: HepG2 2.2.15, 144 h; procedure, shortened: as §3
Hepatitis B virus [25] = assay: Antiviral activity against Hepatitis B virus infected in human HepG2.2.15 cells assessed as inhibition of HBsAg secretion at 75 uM after 9 days by ELISA; type: functional; settings: HepG2 2.2.15, 216 h; procedure, shortened: as §3
Hepatitis B virus [26] = assay: Antiviral activity against Hepatitis B virus infected in human HepG2.2.15 cells assessed as inhibition of HBeAg secretion at 300 uM after 6 days by ELISA; type: functional; settings: HepG2 2.2.15, 144 h; procedure, shortened: as §3
Hepatitis B virus [27] = assay: Antiviral activity against Hepatitis B virus infected in human HepG2.2.15 cells assessed as inhibition of HBsAg secretion at 37.5 uM after 6 days by ELISA; type: functional; settings: HepG2 2.2.15, 144 h; procedure, shortened: as §3
Hepatitis B virus [28] = assay: Antiviral activity against Hepatitis B virus infected in human HepG2.2.15 cells assessed as cell survival at 150 uM after 9 days (reference value: 100%); type: functional; settings: HepG2 2.2.15, 216 h; procedure, shortened: as §1
Hepatitis B virus [29] = assay: Antiviral activity against Hepatitis B virus infected in human HepG2.2.15 cells assessed as inhibition of HBsAg secretion at 150 uM after 3 days by ELISA; type: functional; settings: HepG2 2.2.15, 72 h; procedure, shortened: as §3
Hepatitis B virus [30] = assay: Antiviral activity against Hepatitis B virus infected in human HepG2.2.15 cells assessed as inhibition of HBeAg secretion at 300 uM after 9 days by ELISA; type: functional; settings: HepG2 2.2.15, 216 h; procedure, shortened: as §3
Hepatitis B virus [31] = assay: Antiviral activity against Hepatitis B virus infected in human HepG2.2.15 cells assessed as inhibition of HBeAg secretion at 150 uM after 6 days by ELISA; type: functional; settings: HepG2 2.2.15, 144 h; procedure, shortened: as §3
Hepatitis B virus [32] = assay: Antiviral activity against Hepatitis B virus infected in human HepG2.2.15 cells assessed as inhibition of HBsAg secretion at 75 uM after 3 days by ELISA; type: functional; settings: HepG2 2.2.15, 72 h; procedure, shortened: as §3

With COc1cc(C=O)cc2c1OCO2 the CC50 at 216 h [1] was 1080 µM.
With COc1cc(/C=C/C(=O)O)cc2c1OCO2 the “Ratio CC50/IC50” value [2] was 1.62, the IC50 (Hepatitis B virus [3]) was 411 µM and the IC50 (Hepatitis B virus [4]) was 477 µM. For the same compound, the “Ratio CC50/IC50” value [5] was 1.4 and the CC50 at 216 h [1] was 667 µM.
For O/N=C/c1ccco1, the “Ratio CC50/IC50” value [2] was 1.01, the IC50 (Hepatitis B virus [3]) was 480 µM and the IC50 (Hepatitis B virus [4]) was 519 µM. For the same compound, the “Ratio CC50/IC50” value [5] was 0.91 and the CC50 at 216 h [1] was 475 µM.
With COc1ccc(/C=C/C(=O)O/N=C/c2ccccn2)cc1OC the inhibition at 300 µM (Hepatitis B virus [6]) was 50.4%, the “Ratio CC50/IC50” value [2] was 3.59 and the inhibition at 300 µM (Hepatitis B virus [7]) was 32.8%. For the same compound, the inhibition at 37.5 µM (Hepatitis B virus [8]) was 24.7%, the inhibition at 300 µM (Hepatitis B virus [9]) was 13.3% and the inhibition at 75 µM (Hepatitis B virus [10]) was 27.7%. The inhibition at 150 µM (Hepatitis B virus [11]) was 54.5%, the inhibition at 150 µM (Hepatitis B virus [12]) was 36.7% and the viability at 300 µM (Hepatitis B virus [13]) was 99.5%. For the same compound, the inhibition at 300 µM (Hepatitis B virus [14]) was 61.3%, the IC50 (Hepatitis B virus [3]) was 152 µM and the inhibition at 150 µM (Hepatitis B virus [15]) was 48.4%. The viability at 37.5 µM (Hepatitis B virus [16]) was 107%, the IC50 (Hepatitis B virus [4]) was 162 µM and the inhibition at 75 µM (Hepatitis B virus [17]) was 40.3%. The inhibition at 37.5 µM (Hepatitis B virus [18]) was 19.8%, the viability at 75 µM (Hepatitis B virus [19]) was 104% and the inhibition at 37.5 µM (Hepatitis B virus [20]) was 27%. The “Ratio CC50/IC50” value [5] was 3.37, the inhibition at 75 µM (Hepatitis B virus [21]) was 19.5% and the inhibition at 37.5 µM (Hepatitis B virus [22]) was 19.3%. For the same compound, the inhibition at 75 µM (Hepatitis B virus [23]) was 32.9%, the CC50 at 216 h [1] was 545 µM and the inhibition at 150 µM (Hepatitis B virus [24]) was 26.8%. It also gave an inhibition at 75 µM (Hepatitis B virus [25]) of 36.7%, an inhibition at 300 µM (Hepatitis B virus [26]) of 56.9% and an inhibition at 37.5 µM (Hepatitis B virus [27]) of 11.2%. For the same compound, the viability at 150 µM (Hepatitis B virus [28]) was 102%, the inhibition at 150 µM (Hepatitis B virus [29]) was 10.8% and the inhibition at 300 µM (Hepatitis B virus [30]) was 59.2%. It also gave an inhibition at 150 µM (Hepatitis B virus [31]) of 47.4% and an inhibition at 75 µM (Hepatitis B virus [32]) of 2.54%.
